Assay results: publication PMC6938543 (Vaccine, 2019)

Legend:
[1] = system: Anti-α-PVP/MDPV polyclonal antibody; assay: Competitive magnetic bead-based radioimmunoassay; assay type: binding, rat; settings: MDPV-t2 tracer; for IC50: structurally related cathinones tested at 10 μM and 100 μM only
Outline: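 Sera came from male SD rats immunized sc with 100 μg bi-specific KLH conjugate plus 150 μL SAS. The competitive magnetic-bead RIA was specific for IgG binding and used tritium-labeled drug as tracer. Full inhibition curves with unlabeled drug gave IC50; one curve used a racemic homologous tritiated tracer. Analogues were tested only at 10 and 100 μM against 5 nM MDPV-t₂, scored as inhibition of tracer binding.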

[2] = system: drug-specific pAb; settings: pAb from earlier separate α-PVP and MDPV vaccines; cited from earlier work
[3] = system: male SD rats; assay type: in vivo, rat; settings: SAS control rats; sc
Outline: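 Thirteen weeks after initial sc immunization (SAS alone or vaccine plus SAS), male SD rats (n=5–6/group) were habituated 60 min in litter-lined open-field chambers. They then got sc saline or drug at 0.3–5.6 mg/kg in ascending doses, 2–3 days apart, with each drug in a separate study. Video tracking ran 6 h; horizontal distance was summed per rat and reported as mean ± SD.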

[4] = MDPV and α-PVP serum concentrations after sc challenge dose; assay type: in vivo, rat; settings: SAS and vaccinated rats, LC-MS/MS
[5] = Stability of α-PVP in extracted rat serum; assay type: physicochemical; settings: 4 °C
[6] = humans; cited from earlier work

| Compound | inhibition of MDPV-t2 binding ([1]; 100 μM ligand) [%] | IC50 [1] [µM] | also measured |
| --- | --- | --- | --- |
| NC[C@H](O)c1ccc(O)c(O)c1 [norepinephrine] | ≤ 50 |  |  |
| CNC(C)C(=O)c1ccc2c(c1)OCO2 (stereo not shown) [Methylone] |  | > 100 |  |
| NCCc1c[nH]c2ccc(O)cc12 [serotonin] | ≤ 50 |  |  |
| CCC(C(=O)c1ccc2c(c1)OCO2)N1CCCC1 (stereo not drawn) [3,4-Methylenedioxy-α-pyrrolidinobutiophenone] | 50 | 100 |  |
| CN[C@@H](C)Cc1ccccc1 [methamphetamine] | ≤ 50 |  |  |
| CN[C@@H](C)[C@@H](O)c1ccccc1 [pseudoephedrine] | ≤ 50 |  |  |
| CCCC(NC)C(=O)c1ccc2c(c1)OCO2 (stereo not shown) [Pentylone] |  | > 100 |  |
| CC(C(=O)c1ccc2c(c1)OCO2)N1CCCC1 (stereo not drawn) [3,4-Methylenedioxy-α-pyrrolidinopropiophenone] |  | > 100 |  |
| NCCc1ccc(O)cc1 [tyramine] | ≤ 50 |  |  |
| CNC[C@H](O)c1ccc(O)c(O)c1 [epinephrine] | ≤ 50 |  |  |
| CCCC(C(=O)c1ccc(C)cc1)N1CCCC1 (stereo not shown) [Pyrovalerone] |  |  | inhibition of MDPV-t2 binding ([1]; 10 μM ligand): 68% |
| CNC(C)C(=O)c1ccc(C)cc1 (stereo not shown) [Mephedrone] |  | > 100 |  |
| (S)-Methcathinone |  | > 100 |  |
| c1ccc(C2(N3CCCCC3)CCCCC2)cc1 [phencyclidine] | ≤ 50 |  |  |
| CCCC(C(=O)c1ccccc1)N1CCCC1 (stereo not drawn) [α-PVP, α-pyrrolidinovalerophenone] |  |  | pAb affinities constants [2]: micromolar range; dose of peak effect on horizontal movement [3]: 1.0 mg/kg; serum concentration 24 h after drug administration [4]: below the lower limit of quantitation; stability in extracted serum [5]: at least 59 h |
| CCCC(NC)C(=O)c1ccccc1 (stereo not shown) [Pentedrone] |  | > 100 |  |
| NCCc1ccc(O)c(O)c1 [dopamine] | ≤ 50 |  |  |
| C[C@H](N)C(=O)c1ccccc1 [(S)-Cathinone] |  | > 100 |  |
| CNC(C)Cc1ccc2c(c1)OCO2 (racemic) [MDMA, (±)-3,4-methylenedioxymethamphetamine] | ≤ 50 |  |  |
| CCCC(C(=O)c1ccc2c(c1)OCO2)N1CCCC1 (stereo not shown) [MDPV, 3,4-Methylenedioxypyrovalerone] |  |  | blood concentrations associated with recreational use [6]: 10 to 50 ng/mL; blood concentrations at intoxication and overdose [6]: 50 to 300 ng/mL; pAb affinities constants [2]: micromolar range; serum concentration 24 h after drug administration [4]: below the lower limit of quantitation |
| COC(=O)[C@H]1[C@@H](OC(=O)c2ccccc2)C[C@@H]2CC[C@H]1N2C [cocaine] | ≤ 50 |  |  |
